# Calls of active or inactive are those of the source. The calls are words filed in the database; no cut-off is given here.
# Experiments:
# [1] = system: PC-12; experiment: Cytoprotection against amyloid beta (1 to 42)-induced cell injury in rat PC12 cells assessed as cell viability at 10 uM preincubated for 12 hrs followed by amyloid beta (1 to 42) addition measured after 12 hrs by MTT assay (reference value: 55.3 +/- 1.5%); type: functional; conditions: read-out: Activity
# [2] = system: PC-12; experiment: Cytotoxicity against rat PC12 cells assessed as decrease in cell viability at 50 uM after 12 hrs by MTT assay; type: cell-based; conditions: pc-12, 12 h
# [3] = system: PC-12; experiment: Cytoprotection against amyloid beta (1 to 42)-induced cell injury in rat PC12 cells assessed as cell viability at 50 uM preincubated for 12 hrs followed by amyloid beta (1 to 42) addition measured after 12 hrs by MTT assay (reference value: 55.3 +/- 1.5%); type: functional; conditions: read-out: Activity
# [4] = system: PC-12; experiment: Cytoprotection against H2O2-induced cell injury in rat PC12 cells assessed as increase in cell viability at 1 to 10 uM preincubated for 12 hrs followed by H2O2 addition measured after 12 hrs by MTT assay; type: functional, cell-based
# Procedure, shortened: (§1)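 PC12 cells grown in RPMI-1640 with 15% FBS and penicillin/streptomycin, subcultured every 2 days and cultured 8 days before use. Cells seeded at 1 × 10^4/well, after 12 h pretreated with compound 12 h, then exposed to 200 µM H2O2 for 12 h. MTT added for 4 h, formazan dissolved in DMSO, OD 490 nm read. Viability given as % of untreated control, mean ± SD, n = 3, ANOVA with Dunnett's test.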
# [5] = system: PC-12; experiment: Cytoprotection against H2O2-induced cell injury in rat PC12 cells assessed as increase in cell viability preincubated for 12 hrs followed by H2O2 addition measured after 12 hrs by MTT assay; type: functional, cell-based; procedure, shortened: as §1
# [6] = system: PC-12; experiment: Cytotoxicity against rat PC12 cells assessed as decrease in cell viability at high concentration after 12 hrs by MTT assay; type: cell-based; conditions: pc-12, 12 h
# [7] = system: PC-12; experiment: Cytoprotection against amyloid beta (1 to 42)-induced toxicity in rat PC12 cells assessed as LDH release at 100 uM preincubated with cells followed by amyloid beta (1 to 42) addition measured after 24 hrs by LDH assay (reference value: 153%); type: functional
# [8] = system: PC-12; experiment: Cytoprotection against amyloid beta (1 to 42)-induced damage in rat PC12 cells assessed as intracellular MDA level at 50 uM preincubated with cells followed by amyloid beta (1 to 42) addition measured after 24 hrs by TBA assay; type: functional
# Procedure, shortened: (§2)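 For the MDA readout, PC12 cells were given 40 µM Aβ1-42 for 24 h with or without compound (10, 50, 100 µM). Samples were mixed with two volumes of TBA reagent (0.375% TBA, 15% trichloroacetic acid, 0.1 mM EDTA) and heated at 95 °C for 40 min. After cooling and centrifugation at 3000 × g for 10 min, supernatant A532 was read. Mean ± SD, n = 3.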
# [9] = system: PC-12; experiment: Cytoprotection against amyloid beta (1 to 42)-induced cell injury in rat PC12 cells assessed as cell viability at 100 uM preincubated for 12 hrs followed by amyloid beta (1 to 42) addition measured after 12 hrs by MTT assay (reference value: 55.3 +/- 1.5%); type: functional; conditions: read-out: Activity
# [10] = system: PC-12; experiment: Cytoprotection against amyloid beta (1 to 42)-induced damage in rat PC12 cells assessed as intracellular MDA level at 100 uM preincubated with cells followed by amyloid beta (1 to 42) addition measured after 24 hrs by TBA assay; type: functional; procedure, shortened: as §2
# [11] = system: PC-12; experiment: Cytoprotection against amyloid beta (1 to 42)-induced oxidative damage in rat PC12 cells assessed as intracellular ROS level at 100 uM preincubated with cells followed by amyloid beta (1 to 42) addition measured after 24 hrs by DCFH-DA staining based flow cytometry (reference value: 51.4%); type: functional
# [12] = system: PC-12; experiment: Cytoprotection against amyloid beta (1 to 42)-induced oxidative damage in rat PC12 cells assessed as reduction in intracellular ROS level preincubated with cells followed by amyloid beta (1 to 42) addition measured after 24 hrs by DCFH-DA staining based flow cytometry; type: functional, cell-based
# [13] = system: PC-12; experiment: Cytoprotection against amyloid beta (1 to 42)-induced oxidative damage in rat PC12 cells assessed as intracellular ROS level at 50 uM preincubated with cells followed by amyloid beta (1 to 42) addition measured after 24 hrs by DCFH-DA staining based flow cytometry (reference value: 51.4%); type: functional
# [14] = system: PC-12; experiment: Cytoprotection against amyloid beta (1 to 42)-induced toxicity in rat PC12 cells assessed as LDH release at 50 uM preincubated with cells followed by amyloid beta (1 to 42) addition measured after 24 hrs by LDH assay (reference value: 153%); type: functional
# [15] = system: PC-12; experiment: Cytoprotection against amyloid beta (1 to 42)-induced damage in rat PC12 cells assessed as intracellular MDA level at 10 uM preincubated with cells followed by amyloid beta (1 to 42) addition measured after 24 hrs by TBA assay; type: functional; procedure, shortened: as §2
# [16] = system: PC-12; experiment: Cytoprotection against amyloid beta (1 to 42)-induced oxidative damage in rat PC12 cells assessed as intracellular ROS level at 10 uM preincubated with cells followed by amyloid beta (1 to 42) addition measured after 24 hrs by DCFH-DA staining based flow cytometry (reference value: 51.4%); type: functional
# [17] = system: PC-12; experiment: Cytoprotection against amyloid beta (1 to 42)-induced damage in rat PC12 cells assessed as reduction in intracellular MDA level preincubated with cells followed by amyloid beta (1 to 42) addition measured after 24 hrs by TBA assay; type: functional, cell-based; procedure, shortened: as §2
# [18] = system: PC-12; experiment: Cytoprotection against amyloid beta (1 to 42)-induced toxicity in rat PC12 cells assessed as LDH release at 10 uM preincubated with cells followed by amyloid beta (1 to 42) addition measured after 24 hrs by LDH assay (reference value: 153%); type: functional
smiles,measurement,setting,value
C[C@@H]1O[C@@H](O[C@H]2[C@H](O[C@H]3CC[C@]4(C)[C@H]5CC=C6[C@@H]7CC(C)(C)CC[C@]7(C(=O)O[C@@H]7O[C@H](CO[C@@H]8O[C@H](CO)[C@@H](O[C@@H]9O[C@@H](C)[C@H](O)[C@@H](O)[C@H]9O)[C@H](O)[C@H]8O)[C@@H](O)[C@H](O)[C@H]7O)CC[C@@]6(C)[C@]5(C)CC[C@H]4C3(C)C)OC[C@H](O)[C@@H]2O)[C@H](O)[C@H](O)[C@H]1O [HEDERASAPONIN B],viability at 10 µM,[1],54.3%
same,Activity,[2],Toxic
same,viability at 50 µM,[3],60.3%
same,Activity,[4],Active
C[C@@H]1O[C@@H](O[C@H]2[C@H](O[C@H]3CC[C@]4(C)[C@H]5CC=C6[C@@H]7CC(C)(C)CC[C@]7(C(=O)O[C@@H]7O[C@H](CO[C@@H]8O[C@H](CO)[C@@H](O[C@@H]9O[C@@H](C)[C@H](O)[C@@H](O)[C@H]9O)[C@H](O)[C@H]8O)[C@@H](O)[C@H](O)[C@H]7O)CC[C@@]6(C)[C@]5(C)CC[C@H]4C3(C)C)OC[C@H](O[C@@H]3OC[C@H](O)[C@H](O)[C@H]3O)[C@@H]2O)[C@H](O)[C@H](O)[C@H]1O,viability at 10 µM,[1],58.3%
same,Activity,[5],Dose-dependent effect
same,viability at 50 µM,[3],59.7%
C[C@@H]1O[C@@H](O[C@H]2[C@H](O[C@H]3CC[C@]4(C)[C@H]5CC=C6[C@@H]7CC(C)(C)CC[C@]7(C(=O)O[C@@H]7O[C@H](CO[C@@H]8O[C@H](CO)[C@@H](O)[C@H](O)[C@H]8O)[C@@H](O)[C@H](O)[C@H]7O)CC[C@@]6(C)[C@]5(C)CC[C@H]4C3(C)C)OC[C@H](O[C@@H]3O[C@H](CO)[C@@H](O)[C@H](O)[C@H]3O)[C@@H]2O)[C@H](O)[C@H](O)[C@H]1O,viability at 10 µM,[1],29.5%
same,Activity,[6],Toxic
same,viability at 50 µM,[3],19.8%
C[C@@H]1O[C@@H](O[C@H]2[C@H](O[C@H]3CC[C@]4(C)[C@H]5CC=C6[C@@H]7CC(C)(C)CC[C@]7(C(=O)O[C@@H]7O[C@H](CO)[C@@H](O)[C@H](O)[C@H]7O)CC[C@@]6(C)[C@]5(C)CC[C@H]4C3(C)C)OC[C@H](O[C@@H]3O[C@H](CO)[C@@H](O)[C@H](O)[C@H]3O)[C@@H]2O)[C@H](O)[C@H](O)[C@H]1O,viability at 10 µM,[1],14.5%
same,Activity,[6],Toxic
same,viability at 50 µM,[3],10.3%
C[C@@H]1O[C@@H](O[C@H]2[C@H](O[C@H]3CC[C@]4(C)[C@H]5CC=C6[C@@H]7CC(C)(C)CC[C@]7(C(=O)O[C@@H]7O[C@H](CO[C@@H]8O[C@H](CO)[C@@H](O[C@@H]9O[C@@H](C)[C@H](O)[C@@H](O)[C@H]9O)[C@H](O)[C@H]8O)[C@@H](O)[C@H](O)[C@H]7O)CC[C@@]6(C)[C@]5(C)CC[C@H]4C3(C)C)OC[C@H](O[C@@H]3O[C@H](CO)[C@@H](O)[C@H](O)[C@H]3O)[C@@H]2O)[C@H](O)[C@H](O)[C@H]1O,viability at 10 µM,[1],57%
same,Activity,[7],126.7%
same,Activity,[8],1.9 nmol/mL
same,viability at 100 µM,[9],70.4%
same,Activity,[10],1.3 nmol/mL
same,Activity,[5],Dose-dependent effect
same,Activity,[11],29.2%
same,Activity,[12],Dose-dependent effect
same,Activity,[13],35%
same,Activity,[14],138.5%
same,Activity,[15],2.5 nmol/mL
same,Activity,[16],43%
same,Activity,[17],Dose-dependent effect
same,viability at 50 µM,[3],65.8%
same,Activity,[18],147.4%
C[C@@H]1O[C@@H](O[C@H]2[C@H](O[C@H]3CC[C@]4(C)[C@H]5CC=C6[C@@H]7CC(C)(C)CC[C@]7(C(=O)O[C@@H]7O[C@H](CO[C@@H]8O[C@H](CO)[C@@H](O[C@@H]9O[C@@H](C)[C@H](O)[C@@H](O)[C@H]9O)[C@H](O)[C@H]8O)[C@@H](O)[C@H](O)[C@H]7O)CC[C@@]6(C)[C@]5(C)CC[C@H]4C3(C)C)OC[C@H](O[C@@H]3O[C@H](CO)[C@@H](O)[C@H]3O)[C@@H]2O)[C@H](O)[C@H](O)[C@H]1O,viability at 10 µM,[1],58.5%
same,Activity,[5],Dose-dependent effect
same,viability at 50 µM,[3],57.9%
C[C@@H]1O[C@@H](O[C@H]2[C@H](O[C@H]3CC[C@]4(C)[C@H]5CC=C6[C@@H]7CC(C)(C)CC[C@]7(C(=O)O[C@@H]7O[C@H](CO[C@@H]8O[C@H](CO)[C@@H](O[C@@H]9O[C@@H](C)[C@H](O)[C@@H](O)[C@H]9O)[C@H](O)[C@H]8O)[C@@H](O)[C@H](O)[C@H]7O)CC[C@@]6(C)[C@]5(C)CC[C@H]4C3(C)C)OC[C@H](O[C@@H]3OC[C@@H](O)[C@H](O)[C@H]3O)[C@@H]2O)[C@H](O)[C@H](O)[C@H]1O,viability at 10 µM,[1],52.7%
same,Activity,[5],Dose-dependent effect
same,viability at 50 µM,[3],55.7%
C[C@@H]1O[C@@H](O[C@H]2[C@H](O[C@H]3CC[C@]4(C)[C@H]5CC=C6[C@@H]7CC(C)(C)CC[C@]7(C(=O)O[C@@H]7O[C@H](CO[C@@H]8O[C@H](CO)[C@@H](O[C@@H]9O[C@@H](C)[C@H](O)[C@@H](O)[C@H]9O)[C@H](O)[C@H]8O)[C@@H](O)[C@H](O)[C@H]7O)CC[C@@]6(C)[C@]5(C)CC[C@H]4C3(C)C)OC[C@H](O[C@@H]3O[C@H](CO)[C@H](O)[C@H](O)[C@H]3O)[C@@H]2O)[C@H](O)[C@H](O)[C@H]1O,viability at 10 µM,[1],52.6%
same,Activity,[5],Dose-dependent effect
same,viability at 50 µM,[3],58.6%
C[C@@H]1O[C@@H](O[C@H]2[C@H](O[C@H]3CC[C@]4(C)[C@H]5CC=C6[C@@H]7CC(C)(C)CC[C@]7(C(=O)O[C@@H]7O[C@H](CO[C@@H]8O[C@H](CO)[C@@H](O[C@@H]9O[C@@H](C)[C@H](O)[C@@H](O)[C@H]9O)[C@H](O)[C@H]8O)[C@@H](O)[C@H](O)[C@H]7O)CC[C@@]6(C)[C@]5(C)CC[C@H]4C3(C)C)OC[C@H](O[C@@H]3O[C@@H](C)[C@H](O)[C@@H](O)[C@H]3O)[C@@H]2O)[C@H](O)[C@H](O)[C@H]1O,viability at 10 µM,[1],61.4%
same,viability at 100 µM,[9],74.6%
same,Activity,[5],Dose-dependent effect
same,viability at 50 µM,[3],68.4%
